From article PMC3259211 (Journal of Controlled Release, 2011)
pIC50: −log10 of the molar value.

How the values were obtained:
stem cells = settings: mice; ref [12]; cited from earlier work
CXCR4 = CXCR4 (Homo sapiens, UniProt P61073); settings: read-out: IC50 (binding to CXCR4); reported for T140; ref [26]; cited from earlier work
white blood cells (WBCs) = experiment: Mobilization of white blood cells to peripheral blood; assay type: in vivo, mice; settings: 50 µg per mouse s.c., 2 h; in words
Summary of the method: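 Normal mice received 50 µg test peptide s.c. in 200 µL; untreated mice were controls. Heart blood was taken under anaesthesia at 30 min, 1 h and 2 h. 100 µL blood was RBC-lysed, blocked 10 min on ice with 2% rat and 2% mouse serum, and stained for CD45.2, CD3, B220, CD11b, Gr-1 and F4/80. Cells were counted by flow cytometry with counting beads, WBCs gated as CD45.2⁺. Groups had ≥3 mice; two experiments.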

progenitor cells = experiment: Mouse progenitor colony assay; assay type: in vivo, mice; settings: 50 µg, post injection; in words
Summary of the method: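 Mice were injected s.c. with 50 µg peptide; untreated mice were controls. 150 µL blood per mouse was plated in 3 mL MethoCult GF. Colonies were counted by inverted microscope 14 days after plating. Each group had ≥3 mice, assayed in duplicate per mouse.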

[1] = tested on: Jurkat cells (CXCL12-induced migration); settings: Jurkat T-cells; ref [30]; cited from earlier work

CXCR4, sequence (P61073 whole entry): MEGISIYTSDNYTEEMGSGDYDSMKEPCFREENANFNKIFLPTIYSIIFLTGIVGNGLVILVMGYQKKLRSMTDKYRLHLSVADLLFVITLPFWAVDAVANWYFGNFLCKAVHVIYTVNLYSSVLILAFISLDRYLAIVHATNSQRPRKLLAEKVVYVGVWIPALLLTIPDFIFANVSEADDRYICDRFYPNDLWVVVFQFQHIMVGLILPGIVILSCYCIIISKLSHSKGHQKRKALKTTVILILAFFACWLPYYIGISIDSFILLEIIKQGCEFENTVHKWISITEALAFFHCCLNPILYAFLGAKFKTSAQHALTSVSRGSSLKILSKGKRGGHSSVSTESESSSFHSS

Row | Substance | in vivo mobilization of stem cells from the bone marrow (stem cells) | pIC50 (CXCR4) | time course of WBC numbers in the blood (white blood cells (WBCs)) | time course of progenitors in the blood (progenitor cells) | lowest concentration that induces maximal migration [1]
1 | 4-F-benzoyl-TN14003 [T140] | induces in vivo mobilization of stem cells from the bone marrow, which is additive in effect with G-CSF treatment | 8.60 | remained relatively stable after 2 h | increased steadily and remained substantially elevated between 2 and 4 h post injection | –
2 | CXCL12: natural human ligand of CXCR4, chemokine CXCL12/SDF-1 | – | – | – | – | 100 ng/mL
